ChEMBL document CHEMBL4196108, “5-Aroylindoles Act as Selective Histone Deacetylase 6 Inhibitors Ameliorating Alzheimer's Disease Phenotypes” (J Med Chem, 2018)
Calls of active or inactive are those of the source. No cut-off for these calls is given here.

Legend:
[1] = biological target: T1, Protein deacetylase HDAC6 (Homo sapiens) (UniProt Q9UBN7); assay: Inhibition of HDAC6 in human SH-SY5Y cells transfected with pCAX FLAG APP and pRK5-EGFP-Tau P301L plasmids assessed as increase in HSP70 protein expression at 1 uM after 24 hrs by Western blot analysis; assay type: cell-based
T1 sequence (whole entry): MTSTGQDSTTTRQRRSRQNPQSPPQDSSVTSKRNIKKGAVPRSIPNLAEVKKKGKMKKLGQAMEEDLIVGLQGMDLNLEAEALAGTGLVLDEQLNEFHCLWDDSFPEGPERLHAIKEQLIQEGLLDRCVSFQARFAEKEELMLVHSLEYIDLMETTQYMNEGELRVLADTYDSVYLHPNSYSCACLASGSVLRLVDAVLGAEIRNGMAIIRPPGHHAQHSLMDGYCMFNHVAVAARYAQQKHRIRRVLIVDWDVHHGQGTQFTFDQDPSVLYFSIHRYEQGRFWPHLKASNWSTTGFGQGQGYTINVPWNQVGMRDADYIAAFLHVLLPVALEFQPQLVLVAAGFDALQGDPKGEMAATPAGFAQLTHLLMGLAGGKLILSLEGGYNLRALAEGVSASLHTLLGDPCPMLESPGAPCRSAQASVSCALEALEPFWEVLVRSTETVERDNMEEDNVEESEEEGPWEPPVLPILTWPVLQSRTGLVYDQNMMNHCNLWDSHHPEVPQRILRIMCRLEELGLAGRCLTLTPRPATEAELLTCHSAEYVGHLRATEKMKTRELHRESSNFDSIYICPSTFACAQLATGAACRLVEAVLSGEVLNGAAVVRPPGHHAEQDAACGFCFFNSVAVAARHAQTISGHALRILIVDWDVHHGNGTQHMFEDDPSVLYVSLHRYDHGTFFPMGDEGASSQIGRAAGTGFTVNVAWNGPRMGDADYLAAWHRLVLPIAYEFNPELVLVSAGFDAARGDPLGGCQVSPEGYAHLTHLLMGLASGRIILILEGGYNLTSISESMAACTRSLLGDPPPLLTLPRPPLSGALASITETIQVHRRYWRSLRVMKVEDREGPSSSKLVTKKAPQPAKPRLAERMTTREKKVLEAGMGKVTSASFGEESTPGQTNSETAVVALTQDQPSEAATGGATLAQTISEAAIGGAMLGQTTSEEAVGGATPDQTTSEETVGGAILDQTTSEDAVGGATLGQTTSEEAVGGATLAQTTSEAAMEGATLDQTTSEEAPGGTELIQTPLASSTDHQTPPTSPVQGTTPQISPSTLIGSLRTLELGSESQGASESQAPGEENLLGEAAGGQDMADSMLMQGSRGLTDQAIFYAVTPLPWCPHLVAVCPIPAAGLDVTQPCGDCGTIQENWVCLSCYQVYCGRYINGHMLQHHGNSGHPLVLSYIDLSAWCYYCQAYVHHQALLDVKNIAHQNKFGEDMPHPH
How it was run: (§1)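 SH-SY5Y and Neuro-2a cells cotransfected 24 h with APP695/Tau P301L plasmids, treated 24 h at 1 µM (ACY-1215 reference). 30 µg lysate immunoprecipitated overnight at 4 °C with anti-HDAC6 or anti-acetyl-lysine antibodies plus protein A/G beads, run on 8% SDS-PAGE, probed for Hsp90; Hsp70 by immunoblot. Three independent experiments.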

Mus musculus = assay: In vivo inhibition of HDAC6 in scopolamine-treated 3xTg-AD transgenic mouse brain hippocampal CA1 region assessed as increase in acetyl-alpha-tubulin level at 50 mg/kg, po administered daily for 3 months by immunohistochemical analysis; assay type: functional, organism-based
How it was run: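 Female 3xTg-AD mice, standard diet to 6 months of age, then 50 mg/kg orally once daily for three months; memantine 30 mg/kg in water as comparator. Brains removed and hippocampal CA1 sections immunostained for acetyl-α-tubulin and phospho-tau Ser396 and Ser404. Mean ± STD; one-way ANOVA.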

[2] = biological target: T1, Protein deacetylase HDAC6 (Homo sapiens); assay: Inhibition of HDAC6 in human SH-SY5Y cells transfected with pCAX FLAG APP and pRK5-EGFP-Tau P301L plasmids assessed as inhibition of amyloid beta (1 to 40)-induced Tau P301L mutant phosphorylation at 1 uM after 24 hrs by Western blot analysis
[3] = Ratio of drug level in brain to plasma in Sprague-Dawley rat at 50 mg/kg, po after 3 hrs; assay type: ADME, organism-based; settings: read-out: BPR
[4] = biological target: T2, Protein deacetylase HDAC6 (Mus musculus) (UniProt Q9Z2V5); assay: Inhibition of HDAC6 binding to HSP90 in mouse Neuro-2a cells transfected with pCAX FLAG APP and pRK5-EGFP-Tau P301L plasmids at 1 uM after 24 hrs by coimmunoprecipitation analysis; assay type: cell-based; how it was run: as §1
T2 sequence (whole entry): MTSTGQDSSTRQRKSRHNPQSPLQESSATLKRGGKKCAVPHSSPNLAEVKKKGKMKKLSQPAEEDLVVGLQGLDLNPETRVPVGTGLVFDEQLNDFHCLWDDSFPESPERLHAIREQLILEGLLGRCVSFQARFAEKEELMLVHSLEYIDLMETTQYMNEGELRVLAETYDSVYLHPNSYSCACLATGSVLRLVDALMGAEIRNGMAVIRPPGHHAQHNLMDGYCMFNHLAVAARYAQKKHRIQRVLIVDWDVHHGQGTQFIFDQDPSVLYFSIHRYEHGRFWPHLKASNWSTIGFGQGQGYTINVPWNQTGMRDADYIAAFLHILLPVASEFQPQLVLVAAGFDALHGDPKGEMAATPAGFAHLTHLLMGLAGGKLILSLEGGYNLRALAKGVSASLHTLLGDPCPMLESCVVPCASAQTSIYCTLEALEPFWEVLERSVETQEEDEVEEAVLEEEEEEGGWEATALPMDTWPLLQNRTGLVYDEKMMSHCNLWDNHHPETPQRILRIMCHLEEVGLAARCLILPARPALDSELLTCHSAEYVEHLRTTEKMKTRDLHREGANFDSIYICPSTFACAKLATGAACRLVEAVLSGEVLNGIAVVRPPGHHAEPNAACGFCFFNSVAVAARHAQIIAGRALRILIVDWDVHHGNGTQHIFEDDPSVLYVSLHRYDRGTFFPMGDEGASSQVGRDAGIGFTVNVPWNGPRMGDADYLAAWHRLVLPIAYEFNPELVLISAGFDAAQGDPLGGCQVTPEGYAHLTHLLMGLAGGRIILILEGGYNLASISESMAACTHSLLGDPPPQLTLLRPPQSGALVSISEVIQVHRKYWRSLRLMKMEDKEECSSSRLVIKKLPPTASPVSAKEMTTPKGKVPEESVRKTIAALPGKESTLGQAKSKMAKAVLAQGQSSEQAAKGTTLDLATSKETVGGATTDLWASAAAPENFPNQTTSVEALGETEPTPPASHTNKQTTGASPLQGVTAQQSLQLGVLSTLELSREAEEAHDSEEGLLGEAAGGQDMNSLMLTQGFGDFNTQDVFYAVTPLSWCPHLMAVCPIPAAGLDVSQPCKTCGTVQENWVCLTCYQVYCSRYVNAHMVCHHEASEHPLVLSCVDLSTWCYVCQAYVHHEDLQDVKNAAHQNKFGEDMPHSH

With `COc1ccc(C(=O)c2ccc3c(ccn3Cc3ccc(C(=O)NO)cc3)c2)cc1` the inhibition [1] was “Active”, the inhibition (Mus musculus) was “Active” and the inhibition [2] was “Active”. For the same compound, the Kp at 3 h [3] was 0.86 and the inhibition [4] was “Active”.
